Bioassay records as filed in PubChem.
Compounds with a hit are over-represented: about 11% of the library has one in this group of screens.
L major viab: Leishmania major promastigote growth inhibition; Leishmania major promastigotes, resazurin fluorescence viability; inhibition, % at 10 µM; actives 9% (n = 200,000); AID 1063;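 further: promastigotes grown with compound for 44 hours at 28 °C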
WT yeast gro inh: growth inhibition of WT yeast, mitochondrial fusion screen. inhibition, % at 10 µM. mitochondrial fusion phenotypic screen, WT strain. actives 2.1% (n = 190,000); in the data active means inhibition above about 58%; tested in S. cerevisiae
G6PDH counter: inhibits Leuconostoc G6PDH, flagging false hits in G6PDH-based assays. Purified L. mesenteroides G6PDH, diaphorase/resazurin coupled fluorescence, 45 min. inhibition, % at 5 µM. actives 0.12% (n = 200,000). AID 1020
Diaphorase act: activates diaphorase or chemically reduces, flagging diaphorase assay artifacts; activation factor at 20 µM; actives 0.005% (n = 190,000); Diaphorase/resazurin coupled assay, resorufin fluorescence, 16 min; active compounds read high; 1 = vehicle wells, 0 = NADH-free wells;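 active means diaphorase activity raised at least twofold by the compound at 20 µM; inactive means activation factor below 2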
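Test system: Clostridium kluyveri diaphorase, purified enzyme. Buffer or medium: 50 mM HEPES pH 7.4 buffer plus MgCl2 and Tween 20. Also added: 0.114 mM NADH and 0.1 mM resazurin, final amounts. Dosing: compound 20 µM once, DMSO 1%. Schedule: 16 min enzyme reaction, ambient temperature. Detection: fluorescence of resorufin, 544 nm excitation, 590 nm emission.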
Diaphorase inh: counter-screen for diaphorase-based assays: diaphorase inhibitors and chemical oxidizers; diaphorase resazurin-to-resorufin fluorescence, NADH, 16 min; bacterial (C. kluyveri) enzyme, not human; inhibition, % at 20 µM; actives 0.69% (n = 190,000);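 active means primary screen inhibition at 20 µM above a set limit, cut at about 50% in these data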
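Test system: Clostridium kluyveri diaphorase enzyme / Quantity: diaphorase at 0.14 U/mL in enzyme working solution / Incubation: 16-min room-temperature incubation before reading / Benchmarks: NADH-free wells as positive control, DMSO-only neutral wells / Signal: resorufin fluorescence 544/590 nm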
Large screens that a line does not name were inactive. Unless noted, no stated cut-off is given here; in the data, active means inhibition above about 50%; inactive means the rest.

Nc1cccc2c1C(=O)N(C(=O)/C=C/c1ccc(F)cc1)C2=O	none
C=C(C)Cn1c(N2CCC(Cc3ccccc3)CC2)nc2c1c(=O)[nH]c(=O)n2C	L major viab 78
O=C(c1ccc(COc2ccccc2Cl)o1)N1CCN(Cc2ccc3c(c2)OCO3)CC1	L major viab 90
CC(C)CCNC(=S)Nc1ccc(Br)cc1	WT yeast gro inh 68
Cc1ccc(-c2nnc3n2N=C(c2ccccc2Br)CS3)cc1	none
Cc1cccc(NC(=S)N(CCCN2CCOCC2)Cc2cn(C)c3ccccc23)c1	L major viab 89.6
COc1cc2c(cc1NC(=O)CSc1nc3cc(Cl)ccc3s1)oc1ccccc12	L major viab 50.6
COc1ccc(NC(=O)N2CCN(c3nc(-c4cccc(OC)c4)cs3)CC2)cc1	L major viab 79
Cc1nc(CSc2ccc(Cl)cc2)cc(NCc2ccccc2)n1	none
CCN1CCN(CCCNC(=O)c2cc3c(=O)[nH]c4ccccc4c3s2)CC1	none
COc1ccccc1-n1c(SCc2cc(=O)oc3cc(O)ccc23)nc2ccccc2c1=O	none
O=C(NCC1CCCO1)C1CCCN1C(=O)Nc1ccc(Cl)c(Cl)c1 (centres undefined)	none (no result: Diaphorase act, Diaphorase inh)
CCS(=O)(=O)N1CCN(C(C)CCc2ccccc2)CC1 (centres undefined)	L major viab 74.8
Cc1ccc(CC2CC(=O)N(c3nc4ccccc4n3C)C2=O)cc1 (centres undefined)	none
COc1ccc(/C=C/C(=O)Oc2cccc(/C=N/NC(=O)COc3c(C)cccc3C)c2)cc1	none
COc1ccc(NC(=O)c2cccc(Oc3ccc([N+](=O)[O-])cc3Cl)c2)cc1	none
CCc1nn(C)c(N)c1C	none
Cc1ccc(/C=C(\NC(=O)c2ccc(C)cc2)C(=O)NCCCn2ccnc2)cc1	none
CCOC(=O)C(NC(=O)CC)(N1CCc2ccccc2C1)C(F)(F)F (centres undefined)	none
COc1ccc(C(=O)C2CCCN(Cc3nc4ccccc4nc3C)C2)cc1OC (centres undefined)	L major viab 80
CC1CCN(CCNC(=S)Nc2ccc(Cl)cc2)CC1	L major viab 66
Cc1ccccc1C(=O)Nc1ccc(C(=O)N/N=C/c2ccncc2)cc1	none
Cc1occc1-c1nnc(SCC(=O)c2cc3ccccc3oc2=O)o1	Diaphorase inh 51
Cc1ccccc1-n1c(SCC(=O)NC(N)=O)nc2sc(-c3ccccc3)cc2c1=O	L major viab 61
CCC1CCCCN1CCNC(=O)C1CCN(S(=O)(=O)c2c(C)noc2C)CC1 (centres undefined)	L major viab 77
O=C(CC(c1ccccc1)c1ccccc1O)NCc1ccco1 (centres undefined)	none
COc1ccc(NC(=O)Cn2ncc(Cl)c(Cl)c2=O)cc1S(=O)(=O)N1CCOCC1	L major viab 86.5
CCCCN(CCCC)S(=O)(=O)c1c(C)[nH]c(=O)[nH]c1=O	none
CCOC(=O)C(C)Sc1ncc(-c2ccccc2)cn1 (centres undefined)	none
COc1cccc(-c2nn(-c3ccccc3)cc2/C=C\C(=O)c2cccs2)c1	L major viab 65
CC(C)CCOC(=O)C[N+](C)(C)CCOC1CC2CCC1(C)C2(C)C (centres undefined)	L major viab 91.1
O=C(c1ccc2c(c1)N(Cc1ccccc1)CCS2)N1CCCCC1	none
COc1ccc(O[C@H]2C=C[C@@H](c3ccccc3)O[C@@H]2COC(=O)CC/C(C)=N/O[C@@H](C)CN2CCCCc3nc(C)c(C)cc32)cc1	WT yeast gro inh 66.7
COc1cccc(NC(=S)N2CCN(Cc3ccccc3)CC2)c1	none
Cn1c(=O)c2[nH]c(N3CCN(c4ccccn4)CC3)nc2n(C)c1=O	none
COc1ccc(-c2nsc3c(N4CCCCC4)ncnc23)cc1	none
Cn1c(=O)c2c(nc(SCCN3CCOCC3)n2Cc2ccc(F)cc2)n(C)c1=O	none
Oc1ccc(C=Nc2ccc(N3CCOCC3)cc2)c(O)c1	none
COc1ccc(N2C(=O)CSC23C(=O)N2c4c(cccc43)C(C)=CC2(C)C)cc1 (centres undefined)	L major viab 99.6
O=C(CCc1ccccc1)NNC(=S)NC(=O)c1ccc(Cl)cc1	WT yeast gro inh 64.5
O=C(CSCc1cccc(Cl)c1)N1CCN(Cc2ccc3c(c2)OCO3)CC1	L major viab 91
COc1ccc(-c2csc(NC(=O)C3CCCCN3S(=O)(=O)c3ccccc3)n2)cc1 (centres undefined)	L major viab 69.5
COc1cccc(C(=O)NCC2CCN(c3ccc(S(=O)(=O)N4CCOCC4)cc3)CC2)c1	L major viab 64
COC(=O)c1cc(C(=O)OC)cc(-n2c(C)cc(C(=O)CC#N)c2C)c1	L major viab 95
CSCc1cc(N2CCOCC2)nc(SCc2ccc(Cl)c(Cl)c2)n1	WT yeast gro inh 62
N#CC1=C(N)C2=CCCC[C@H]2[C@H](c2cccc(F)c2)C1(C#N)C#N	L major viab 80.5
COc1ccc(S(=O)(=O)N2CCCCC2)cc1NC(=O)c1ccc2c(c1)OCO2	L major viab 78.3
C#CC(=O)N(c1ccc(OC)cc1OC)C(C(=O)NC1CCCC1)c1cccs1 (centres undefined)	L major viab 94
Nc1ncn(C23CC4CC(CC(C4)C2)C3)n1	none
S=C(NCC1CCCCC1)Nc1ccc(Oc2ccccc2)cc1	L major viab 90, WT yeast gro inh 77
CCOC(=O)N1CCN(C(=O)C2CCCCC2)CC1	none
CCOC(=O)C1=CN(C)C=C(C(=O)OCC)C1c1ccsc1	none
O=C(NCCOc1nc(N2CCCCC2)nc(N2CCCCC2)n1)Nc1ccccc1	none
Cc1ccc(-c2csc3ncnc(Oc4cccc5ccc(C)nc45)c23)cc1	none
Oc1ccc(/C=N/Nc2ncnc3c2ncn3Cc2ccccc2)cc1O	none
Cc1cccc(Nc2ncnc3ccccc23)c1	L major viab 88
OCCN1CCN(CCCN2c3ccccc3Sc3ccc(Cl)cc32)CC1	L major viab 96, WT yeast gro inh 96
N/C(=N\OC(=O)CSc1ccccc1)c1cccc([N+](=O)[O-])c1	L major viab 81
Cn1nccc1C(=O)Nc1ccn(C23CC4CC(CC(C4)C2)C3)n1	L major viab 52.9
Clc1ccc(-n2c(SC/C=C/c3ccccc3)nnc2-c2cccnc2)cc1	L major viab 74
Nc1nc(CSc2nnnn2-c2ccccc2)nc(N2CCCc3ccccc32)n1	WT yeast gro inh 60
O=C(NNc1cc(Br)c(O)c(Br)c1)c1ccccc1	L major viab 88
O=C(CSc1ccc2c(c1)OCCO2)Nc1ccc(Br)cc1	L major viab 67
O=c1oc2ccccc2nc1/C=C(O)/C=C/c1ccc(F)cc1	L major viab 60.6
CC1CCCN(Cc2nc3c(c(=O)n(C)c(=O)n3C)n2CC(N)=O)C1 (centres undefined)	WT yeast gro inh 98.3
